Data published in ChEMBL document CHEMBL1125724, “Potential anti-AIDS agents. Synthesis and antiviral activity of naphthalenesulfonic acid derivatives against HIV-1 and HIV-2” (1991).
≈ marks a conversion by molar mass, not a printed value.

Legend:
MT4 [1] = test: Compound was evaluated for inhibitory effect against MT-4 cells of HIV-1 at a concentration of 20(84) ug/mL (uM).; type: functional, Homo sapiens
How it was run: (§1)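 HIV-1 (HTLV-III_B) infected MT-4 cells at multiplicity of infection 0.02, incubated with a range of compound concentrations for 4 days. Viable cells counted by MTT method. Per-concentration inhibition of virus-induced cytopathogenicity; values are means of two separate experiments.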

MT4 [2] = test: Compound was evaluated for inhibitory effect against MT-4 cells of HIV-1 at a concentration of 0.8(3.4) ug/mL (uM).; type: functional, Homo sapiens; how it was run: as §1
[3] = biological target: Human immunodeficiency virus type 1 reverse transcriptase (Human immunodeficiency virus 1) (UniProt Q72547); test: Compound tested for % inhibition of cell-free HIV-1 Reverse Transcriptase at a concentration of 16.8 uM
How it was run: (§2)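 HIV-1 RT from partially purified, concentrated disrupted virions. Reaction at 37 °C for 30 min in 50 mM Tris-HCl pH 8.4, 2 mM DTT, 100 mM KCl, 10 mM MgCl2, 0.1% Triton X-100, with 1 µCi [methyl-3H]dTTP (30 Ci/mmol) and 0.01 unit poly(rA)·oligo(dT). Stopped with 5% TCA; precipitate collected on glass-fiber filters and counted by liquid scintillation. Experimental variation at most 10%.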

[4] = biological target: Human immunodeficiency virus type 1 reverse transcriptase (Human immunodeficiency virus 1) (UniProt Q72547); test: Inhibitory dose at a concentration of 2100 uM cell-free HIV-1 Reverse Transcriptase; how it was run: as §2
MT4 [5] = test: Compound was evaluated for inhibitory effect against MT-4 cells of HIV-2 at a concentration of 100(420) ug/mL (uM).; type: functional, Homo sapiens
How it was run: (§3)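 HIV-2 (ROD strain) infected MT-4 cells at multiplicity of infection 0.02, incubated with a range of compound concentrations for 4 days. Viable cells counted by MTT method. Per-concentration inhibition of virus-induced cytopathogenicity; values are means of two separate experiments.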

MT4 [6] = test: Compound was evaluated for inhibitory effect against MT-4 cells of HIV-2 at a concentration of 4(16.8) ug/mL (uM).; type: functional, Homo sapiens; how it was run: as §3
MT4 [7] = test: Cell viability at a concentration of 0.8(3.4) ug/mL (uM).; type: functional, Homo sapiens
MT4 [8] = test: Compound was evaluated for inhibitory effect against MT-4 cells of HIV-2 at a concentration of 0.8(3.4) ug/mL (uM).; type: functional, Homo sapiens; how it was run: as §3
[9] = biological target: Human immunodeficiency virus type 1 reverse transcriptase (Human immunodeficiency virus 1) (UniProt Q72547); test: Compound tested for % inhibition of cell-free HIV-1 Reverse Transcriptase at a concentration of 84 uM.; how it was run: as §2
MT4 [10] = test: Compound tested for its inhibition of HIV-1 induced cytopathogenicity in MT-4 cells.; type: functional; settings: Homo sapiens, read-out: ED50 (the source's name)
How it was run: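 MT-4 cells infected with HIV-1 (HTLV-III_B) at MOI 0.02 and incubated 4 days with a range of compound concentrations. Viable cells were counted by MTT. ED50 is the 50% antiviral dose from inhibition of virus-induced cytopathogenicity, given as the mean of two separate experiments.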

[11] = system: Human immunodeficiency virus 1; test: Compound tested for % inhibition of giant cell formation at a concentration of 420 uM
MT4 [12] = test: Compound was evaluated for inhibitory effect against MT-4 cells of HIV-1 at a concentration of 100(420) ug/mL (uM).; type: functional, Homo sapiens; how it was run: as §1
MT4 [13] = test: Cell viability at a concentration of 100(420) ug/mL (uM).; type: functional, Homo sapiens
MT4 [14] = test: Compound tested for its inhibition of HIV-2 induced cytopathogenicity in MT-4 cells.; type: functional; settings: Homo sapiens, read-out: ED50 (the source's name)
How it was run: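 MT-4 cells infected with HIV-2 (ROD) at MOI 0.02 and incubated 4 days with a range of compound concentrations. Viable cells were counted by MTT. ED50 is the dose giving 50% inhibition of virus-induced cytopathogenicity, given as the mean of two separate experiments.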

MT4 [15] = test: Cell viability at a concentration of 4(16.8) ug/mL (uM).; type: functional, Homo sapiens
MT4 [16] = test: Compound tested for its ability to reduce viability of mock-infected MT-4 cells.; type: functional; settings: Homo sapiens, read-out: CD50 (the source's name)
How it was run: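 Mock-infected MT-4 cells were incubated 4 days with a range of compound concentrations, and viability was read by MTT. CD50 is the 50% cytotoxic dose from reduced viability, given as the mean of two separate experiments.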

MT4 [17] = test: Cell viability at a concentration of 20(84) ug/mL (uM).; type: functional, Homo sapiens
MT4 [18] = test: Compound was evaluated for inhibitory effect against MT-4 cells of HIV-2 at a concentration of 20(84) ug/mL (uM).; type: functional, Homo sapiens; how it was run: as §3
MT4 [19] = test: Compound was evaluated for inhibitory effect against MT-4 cells of HIV-2 at a concentration of 20(21.4) ug/mL (uM).; type: functional, Homo sapiens; how it was run: as §3
MT4 [20] = test: Cell viability at a concentration of 100(107) ug/mL (uM).; type: functional, Homo sapiens
MT4 [21] = test: Cell viability at a concentration of 4(4.3) ug/mL (uM).; type: functional, Homo sapiens
[22] = biological target: Human immunodeficiency virus type 1 reverse transcriptase (Human immunodeficiency virus 1) (UniProt Q72547); test: Inhibitory dose at a concentration 535 uM cell-free HIV-1 Reverse Transcriptase; how it was run: as §2
MT4 [23] = test: Compound was evaluated for inhibitory effect against MT-4 cells of HIV-1 at a concentration of 20(21.4) ug/mL (uM).; type: functional, Homo sapiens; how it was run: as §1
MT4 [24] = test: Compound was evaluated for inhibitory effect against MT-4 cells of HIV-2 at a concentration of 100(107) ug/mL (uM).; type: functional, Homo sapiens; how it was run: as §3
[25] = biological target: Human immunodeficiency virus type 1 reverse transcriptase (Human immunodeficiency virus 1) (UniProt Q72547); test: Compound tested for % inhibition of cell-free HIV-1 Reverse Transcriptase at a concentration of 21.4 uM.; how it was run: as §2
MT4 [26] = test: Cell viability at a concentration of 0.8(0.9) ug/mL (uM).; type: functional, Homo sapiens
MT4 [27] = test: Compound was evaluated for inhibitory effect against MT-4 cells of HIV-1 at a concentration of 100(107) ug/mL (uM).; type: functional, Homo sapiens; how it was run: as §1
MT4 [28] = test: Compound was evaluated for inhibitory effect against MT-4 cells of HIV-2 at a concentration of 0.8(0.9) ug/mL (uM).; type: functional, Homo sapiens; how it was run: as §3
MT4 [29] = test: Compound was evaluated for inhibitory effect against MT-4 cells of HIV-1 at a concentration of 4(4.3) ug/mL (uM).; type: functional, Homo sapiens; how it was run: as §1
MT4 [30] = test: Compound was evaluated for inhibitory effect against MT-4 cells of HIV-1 at a concentration of 0.8(0.9) ug/mL (uM).; type: functional, Homo sapiens; how it was run: as §1
MT4 [31] = test: Cell viability at a concentration of 20(21.4) ug/mL (uM).; type: functional, Homo sapiens
MT4 [32] = test: Compound was evaluated for inhibitory effect against MT-4 cells of HIV-2 at a concentration of 4(4.3) ug/mL (uM).; type: functional, Homo sapiens; how it was run: as §3
[33] = biological target: Human immunodeficiency virus type 1 reverse transcriptase (Human immunodeficiency virus 1) (UniProt Q72547); test: Compound tested for % inhibition of cell-free HIV-1 Reverse Transcriptase at a concentration of 4.3 uM; how it was run: as §2
[34] = system: Human immunodeficiency virus 1; test: Compound tested for % inhibition of giant cell formation at a concentration of 107 uM
[35] = biological target: Human immunodeficiency virus type 1 reverse transcriptase (Human immunodeficiency virus 1) (UniProt Q72547); test: Compound tested for % inhibition of cell-free HIV-1 Reverse Transcriptase at a concentration of 535 uM; how it was run: as §2

## Nc1cc(S(=O)(=O)O)c2ccccc2c1N
MT4 [1]
  Inhibition: 0%
MT4 [2]
  Inhibition: 0%
[3]
  inhibition: 2%
[4]
  ID50: > 500 µg/mL
MT4 [5]
  Inhibition: 0%
MT4 [6]
  Inhibition: 3%
MT4 [7]
  Cell viability: 13
MT4 [8]
  Inhibition: 1%
[9]
  inhibition: 1%
MT4 [10]
  EC50: > 45 µg/mL
[11]
  inhibition: 0%
MT4 [12]
  Inhibition: 0%
MT4 [13]
  Cell viability: 97
MT4 [14]
  EC50: > 45 µg/mL
MT4 [15]
  Cell viability: 0
MT4 [16]
  CC50: 45 µg/mL (≈ 189 µM)
MT4 [17]
  Cell viability: 1
MT4 [18]
  Inhibition: 0%

## O=C(CCCCCCCCCCC(=O)Nc1cc(S(=O)(=O)O)cc2cc(S(=O)(=O)[O-])cc(O)c12)Nc1cc(S(=O)(=O)O)cc2cc(S(=O)(=O)[O-])cc(O)c12.[Na+].[Na+]
MT4 [19]
  Inhibition: 4%
MT4 [20]
  Cell viability: 0
MT4 [21]
  Cell viability: 5
[22]
  ID50: 160 µg/mL
MT4 [10]
  EC50: 39 µg/mL
MT4 [23]
  Inhibition: 14%
MT4 [24]
  Inhibition: 100%
[25]
  inhibition: 44%
MT4 [26]
  Cell viability: 4
MT4 [14]
  EC50: 43 µg/mL
MT4 [27]
  Inhibition: 100%
MT4 [28]
  Inhibition: 3%
MT4 [29]
  Inhibition: 2%
MT4 [30]
  Inhibition: 0%
MT4 [31]
  Cell viability: 9
MT4 [16]
  CC50: > 100 µg/mL
MT4 [32]
  Inhibition: 3%
[33]
  inhibition: 15%
[34]
  inhibition: 99%
[35]
  inhibition: 100%
